Measured values reported in ChEMBL document CHEMBL1128287, “Ketanserin analogues: the effect of structural modification on 5-HT2 serotonin receptor binding” (J Med Chem, 1995).

Assays:
[1] = biological target: 5-hydroxytryptamine receptor 2A (Rattus norvegicus, UniProt P14842); experiment: Binding affinity against 5-hydroxytryptamine 2A receptor
Procedure, shortened: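 Brain tissue homogenized in Tris-HCl 50 mM, MgCl2 10 mM, pH 7.4, then washed, incubated 15 min at 37 °C, and resuspended with 0.1% ascorbate and 10⁻⁵ M pargyline. Triplicate tubes held 5 mg wet tissue and 0.4 nM [³H]-ketanserin, with 1.0 μM cinanserin defining nonspecific binding. Incubated 15 min at 37 °C, then filtered. Ki = IC50/(1 + D*/KD*).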

[2] = biological target: Serotonin receptor 2a and 2c (5HT2A and 5HT2C) (Rattus norvegicus) (UniProt P08909+P14842); experiment: Selectivity as the ratio of Ki value towards 5-hydroxytryptamine 2C receptor to that of 5-hydroxytryptamine 2A receptor; type: protein assay
Serotonin receptor 2a and 2c (5HT2A and 5HT2C) (Rattus norvegicus), sequence (P14842 whole entry, looked up, one chain of several): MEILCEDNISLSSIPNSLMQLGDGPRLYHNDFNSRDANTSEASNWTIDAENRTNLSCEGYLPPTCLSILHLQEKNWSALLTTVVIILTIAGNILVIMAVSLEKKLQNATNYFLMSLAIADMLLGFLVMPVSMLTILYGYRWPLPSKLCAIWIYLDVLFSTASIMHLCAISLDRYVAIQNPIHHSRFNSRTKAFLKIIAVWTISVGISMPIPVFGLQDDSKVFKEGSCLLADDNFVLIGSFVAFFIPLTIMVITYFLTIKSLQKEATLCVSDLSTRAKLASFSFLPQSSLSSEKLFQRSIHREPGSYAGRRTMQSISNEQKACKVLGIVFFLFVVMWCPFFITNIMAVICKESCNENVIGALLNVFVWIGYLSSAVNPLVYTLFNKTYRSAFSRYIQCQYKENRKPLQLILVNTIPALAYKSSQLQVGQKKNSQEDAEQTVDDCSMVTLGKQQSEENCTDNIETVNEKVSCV

[3] = biological target: T1, 5-hydroxytryptamine receptor 2C (Rattus norvegicus, UniProt P08909); experiment: Binding affinity against 5-hydroxytryptamine 2C receptor
T1 sequence (P08909 whole entry): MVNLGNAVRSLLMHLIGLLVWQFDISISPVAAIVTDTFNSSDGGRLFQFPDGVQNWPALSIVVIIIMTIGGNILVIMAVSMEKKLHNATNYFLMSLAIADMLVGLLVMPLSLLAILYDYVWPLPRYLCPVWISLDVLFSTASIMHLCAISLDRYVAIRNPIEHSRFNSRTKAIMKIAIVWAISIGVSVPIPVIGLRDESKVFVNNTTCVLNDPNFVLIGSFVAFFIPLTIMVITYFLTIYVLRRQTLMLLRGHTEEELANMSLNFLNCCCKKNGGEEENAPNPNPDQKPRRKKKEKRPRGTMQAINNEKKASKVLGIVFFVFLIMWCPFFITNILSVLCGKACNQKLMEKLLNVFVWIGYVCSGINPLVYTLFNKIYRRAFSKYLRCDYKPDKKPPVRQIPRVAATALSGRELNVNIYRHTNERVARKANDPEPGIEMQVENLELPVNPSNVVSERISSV
Procedure, shortened: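 Washed brain membranes in Tris-HCl/MgCl2 pH 7.4 with ascorbate and pargyline. Triplicate tubes held 10 mg wet tissue, 1 nM [³H]-mesulergine, and 100 nM spiperone in every tube to block 5-HT2A sites. Nonspecific binding was defined with 1.0 μM mianserin. Incubated 15 min at 37 °C, then filtered and counted. Ki came from IC50 corrected for radioligand concentration and KD.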

5-hydroxytryptamine receptor 2A, sequence (P14842 whole entry): as the sequence (P14842 whole entry, looked up, one chain of several) above

Structure (SMILES)	Ki [1] [nM]	Selectivity [2]	Ki [3] [nM]
O=C(c1ccc(F)cc1)C1CCN(CCc2ccccc2)CC1	8.5	17	
O=C(c1ccccc1)N1CCN(CCCCc2ccccc2)CC1	180	47	8520
O=C(c1ccccc1)C1CCN(CCc2ccccc2)CC1	9.6	83	800
C(=C(\c1ccccc1)C1CCN(CCc2ccccc2)CC1)/c1ccccc1	19		
CN1CCN(C(=O)c2ccccc2)CC1	> 10000		> 10000
O=c1[nH]c2ccccc2c(=O)n1CCN1CCN(C(c2ccccc2)c2ccccc2)CC1	65	10	635
C(/Cc1ccccc1)=C(\c1ccccc1)C1CCN(CCCCc2ccccc2)CC1	100	14	1390
OC(c1ccccc1)C1CCN(CCCCc2ccccc2)CC1 (stereo unspecified)	265	> 35	> 10000
O=c1[nH]c2ccccc2c(=O)n1CCN1CCC(C(c2ccccc2)c2ccccc2)CC1	18	3	52
c1ccc(CCN2CCC(Cc3ccccc3)CC2)cc1	22	80	1760
CN1CCC(C(=O)c2ccccc2)CC1	600	> 16	> 10000
O=C(c1ccc(F)cc1)C1CCN(CCCCc2ccccc2)CC1	5.3	120	
c1ccc(CCCCN2CCC(=C(c3ccccc3)c3ccccc3)CC2)cc1	20	11	220
OC(c1ccc(F)cc1)C1CCN(CCCCc2ccccc2)CC1 (stereo unspecified)	126	52	6600
c1ccc(CCCCN2CCC(Cc3ccccc3)CC2)cc1	120	34	4120
Fc1ccc(CC2CCN(CCc3ccccc3)CC2)cc1	18	110	2000
OC(c1ccccc1)C1CCN(CCc2ccccc2)CC1 (stereo unspecified) [GLEMANSERIN]	2.5	330	830
OC(c1ccc(F)cc1)C1CCN(CCc2ccccc2)CC1 (stereo unspecified)	3	460	1520
c1ccc(CCCCN2CCN(Cc3ccccc3)CC2)cc1	240	> 40	> 10000
O=C(c1ccccc1)C1CCN(CCCCc2ccccc2)CC1	10	240	2400
Fc1ccc(CC2CCN(CCCCc3ccccc3)CC2)cc1	40	70	2740
c1ccc(CCN2CCC(=C(c3ccccc3)c3ccccc3)CC2)cc1	6.9	4	29
